# Screens as filed in PubChem BioAssay.
# Shown are actives, neighbours in structure and some others; about 1.9% of the full set was active somewhere.
# LMPTP inh = LMPTP (human) inhibition; recombinant LMPTP-A, OMFP fluorogenic substrate, fluorescence intensity; inhibition, % at 20 µM; hit rate 0.22% among 360,000; AID 651560;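 active = compounds that cut the enzyme signal by at least half of the control window in the single-dose screen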;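 note: plate controls were DMSO wells with enzyme plus substrate for no effect and substrate without enzyme for full effect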
#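 Test system: LMPTP-A phosphatase enzyme; input: 0.625 nM LMPTP-A final; reagent: OMFP substrate, 400 µM final; compound dosing: 20 µM single dose, 3% DMSO; incubation: 50 min dark incubation at room temperature; measured by: endpoint fluorescence intensity from OMFP dephosphorylation; measure: % inhibition relative to no-enzyme and uninhibited control wells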
# UBC9 SUMO inh = blocks human SUMOylation mediated by UBC9. P63279. HTRF SUMOylation assay, SAE1/SAE2 + UBC9, in vitro. inhibition, % at 35 µM. hit rate 0.36% among 290,000; in the data active = inhibition above about 50%, passing the limit was not always enough
# Scp-1 inhibitor = Scp-1 (human) phosphatase inhibition | inhibition, % at 20 µM | Q9GZU7 | hit rate 0.88% among 340,000 | Recombinant Scp1, phosphopeptide, malachite green phosphate absorbance | AID 493091;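 active = inhibition above about 50% at 20 µM, limit read from the data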;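 note: plate controls were DMSO wells with enzyme for no effect and wells lacking enzyme for full effect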
#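 Test system: SCP-1 phosphatase catalytic domain, residues 76-261 | Compound dosing: One concentration, 20 µM, with 1.0% DMSO | Schedule: 45 min room-temperature reaction, 5 min colour, 30 min stabiliser | Detection: Absorbance at 630 nm | Read-out basis: % inhibition of SCP-1 phosphate liberation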
# DNMT1 inh = inhibitors of human DNMT1 | DNMT1 molecular beacon, Hinp1I cleavage, fluorescence | AID 588458 | inhibition (reported as % activation of signal), % at 10 µM | P26358 | hit rate 0.83% among 360,000; in the data active = inhibition above about 50%
# STEP block = STEP (human) phosphatase inhibition; P54829; recombinant STEP, OMFP fluorogenic substrate, fluorescence; inhibition, % at 20 µM; hit rate 0.25% among 360,000; AID 588621;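 active = inhibition at 20 µM, scaled per plate between control wells, above about 37%, limit read from the data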;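 note: 0% = DMSO with enzyme and substrate and 100% = substrate only without enzyme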
# Target sequence (P54829 whole entry, looked up): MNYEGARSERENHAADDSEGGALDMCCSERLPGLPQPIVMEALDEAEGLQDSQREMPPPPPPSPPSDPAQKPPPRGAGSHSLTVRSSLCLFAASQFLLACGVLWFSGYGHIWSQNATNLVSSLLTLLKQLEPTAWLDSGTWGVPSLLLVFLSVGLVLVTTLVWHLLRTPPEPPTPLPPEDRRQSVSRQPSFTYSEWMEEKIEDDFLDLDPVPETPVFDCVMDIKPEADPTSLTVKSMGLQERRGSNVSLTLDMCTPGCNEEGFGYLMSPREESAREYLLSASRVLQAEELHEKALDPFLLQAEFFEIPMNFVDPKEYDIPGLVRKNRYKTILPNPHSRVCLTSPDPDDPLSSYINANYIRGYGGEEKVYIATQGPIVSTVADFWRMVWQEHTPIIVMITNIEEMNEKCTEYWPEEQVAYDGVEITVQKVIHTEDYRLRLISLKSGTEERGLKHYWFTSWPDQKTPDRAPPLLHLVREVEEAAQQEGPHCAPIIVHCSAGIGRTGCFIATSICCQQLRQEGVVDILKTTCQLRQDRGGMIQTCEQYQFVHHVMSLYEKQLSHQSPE
#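 System: STEP phosphatase, cell-free reaction; Buffer or medium: Bis-Tris pH 6.0 buffer with DTT, detergent; Incubation: 20 min at room temperature, dark; Measured by: fluorescence, 480/540 nm.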
# SUMO1 PPI mod = SUMO1-SIM interaction modulation; P63165; SUMO1 binding to a labelled peptide, TR-FRET, 1 h; inhibition, % at 20 µM; hit rate 0.33% among 360,000; in the data active = inhibition above about 37%
# Scp-1 conf = confirmation of human Scp-1 phosphatase inhibitors; recombinant SCP-1 catalytic domain, phosphate release, malachite green absorbance; hit rate 61% among 2,500; inhibition, % at 20 µM; shares compounds with Scp-1 inhibitor; AID 540281;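 note: plate controls were DMSO with enzyme for no effect and buffer wells lacking enzyme for full effect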
# Scp-1 MG ctr = counter-screen for Scp-1 inhibitors: colorimetric interference; apparent inhibition (interference), % at 20 µM; Colorimetric interference counterscreen, malachite green absorbance 630 nm; 2,500 tested, under 10 active; shares compounds with Scp-1 inhibitor;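 note: compounds added after enzyme reaction finished so only phosphate colour detection is probed; plate controls were DMSO wells with completed Scp-1 reaction for no effect and substrate wells lacking enzyme for full effect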
# Scp-1 Tm shift = binds human Scp-1, shifting its melting temperature; shares compounds with Scp-1 inhibitor; Recombinant SCP1, Sypro Orange thermal shift Tm; thermal shift relative to vanadate control, % at 40 µM; hit rate 25% among 1,500; AID 540329;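 active = substances whose mean melting-temperature shift, as a percentage of the reference inhibitor's shift, reaches about 5.3%, limit read from the data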;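 note: 0% = Tm of DMSO wells and 100% = Tm with sodium orthovanadate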
# Beacon interf DR = counter-screen for DNMT1 inhibitors: spectral interference, dose response; shares compounds with DNMT1 inh; molecular beacon fluorescence; IC50, µM; 200 tested, under 10 active; call rule not given here
# DNMT1 confirm = DNMT1 inhibition confirmation, single concentration. shares compounds with DNMT1 inh. DNMT1 molecular beacon HinP1I cleavage, fluorescence. inhibition, % at 10 µM. hit rate 8% among 2,300. AID 602385;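 active = average inhibition of at least 30% in the single-concentration confirmation test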
# DNMT1 interf = shows spectral interference in the DNMT1 beacon assay | shares compounds with DNMT1 inh | DNMT1 molecular beacon spectral interference counterscreen, fluorescence 485/520 | activation (fluorescence interference), % at 10 µM | hit rate 1% among 2,300 | AID 602387;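 active = activation of at least 30% at 10 µM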;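 note: DNMT1 catalytic domain with a HinP1I cleavage step and a FAM/dabcyl DNA beacon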
# * marks the source's active call; other numbers are inactive results; / = not tested or not shown.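 Rule for the calls, unless noted: active = inhibition of at least 30% at 20 µM; inactive = the rest.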
SMILES,LMPTP inh,UBC9 SUMO inh,Scp-1 inhibitor,DNMT1 inh,STEP block,SUMO1 PPI mod,Scp-1 conf,Scp-1 MG ctr,Scp-1 Tm shift,DNMT1 confirm,DNMT1 interf,others
C[C@H]1c2cccc(O)c2C(O)=C2C(=O)[C@]3(O)C(O)=C(C(N)=O)C(=O)[C@@H](N(C)C)C3[C@@H](O)C21 (stereo partly drawn),1,/,14,2,2,1,/,/,/,/,/,
C=C(C)C(=O)Nc1cccc(C2=NOC3(C2)C[C@@H](C(N)=O)N(C(=O)c2cc([N+](=O)[O-])cc([N+](=O)[O-])c2C)C3)c1 (stereo partly drawn),1,9,70*,96*,1,46*,64*,-6,4,17,3,
COc1ccc([C@H]2CC(=O)C[C@@H](CCn3cc(C(C)C)nn3)O2)cc1,-1,/,/,/,/,1,/,/,/,/,/,
C=C(C)C(=O)Nc1cccc(C2=NOC3(C2)C[C@@H](C(N)=O)N(C(=O)C(=C)C)C3)c1 (stereo partly drawn),-1,17,70*,103*,3,63*,62*,-9,-11,60*,3,Beacon interf DR=>99
Cc1nnc(SCC(=O)NC(=O)NCc2ccco2)n1Cc1ccccc1,18,3,87*,66*,-1,5,63*,-12,-5,3,4,
Cc1cc(SCc2cccc([N+](=O)[O-])c2)nc(=O)[nH]1,1,18,0,5,3,-30,/,/,/,/,/,
COc1ccc(O)c(C(=O)c2cnn(-c3ccccc3)c2)c1,1,2,-5,-1,3,-5,/,/,/,/,/,
Cc1ccc(C(=O)NN2CC(O)=C(c3nc(-c4cccc([N+](=O)[O-])c4)cs3)C2=N)cc1,13,47,75*,80*,20,1,43*,-7,6.1*,39*,-2,Beacon interf DR=>99
C=C(C)C(=O)Nc1cccc(C2=NOC3(C2)C[C@@H](C(N)=O)N(C(=O)C2(C)CC2)C3)c1 (stereo partly drawn),0,-7,75*,106*,13,91*,60*,-16,-5,103*,4,Beacon interf DR=>99
Cc1ccc2nc(SCC(=O)N3CCCc4ccccc43)nc(=O)n2c1,1,/,-3,0,1,5,/,/,/,/,/,
Cc1cc2oc(=O)cc(-c3cc4ccccc4o3)c2cc1O,66*,/,91*,81*,35,14,79*,-10,4,1,1,
Cc1nc(SCC(=O)O)c(C#N)c2c1CCCC2,2,11,96*,58*,16,26,70*,-13,4,2,3,
Cc1ccc(-c2nnc(OCc3nc4ccccc4n3C)c3ccccc23)cc1,2,/,-5,0,1,0,/,/,/,/,/,
CCn1nnc(NC(=O)CSc2ccc(Cl)cc2)n1,6,-1,51*,66*,-1,4,72*,-6,3,5,2,
COC(=O)c1ccc(COC(=O)c2ccccn2)cc1,-2,10,-16,2,1,-3,/,/,/,/,/,
COc1cc(OC)cc(OC(=O)C2CCN(C(=O)c3ccc(F)cc3)CC2)c1,-1,/,-6,3,-1,6,/,/,/,/,/,
CC(/C=C/c1ccco1)=N\NC(=O)c1cc(C)[nH]n1,0,12,52*,-15,-2,4,24,-8,/,/,/,
Cc1cccc(NC(=O)CN2C(=O)N/C(=C\c3ccccc3OCc3ccc(C(=O)O)cc3)C2=O)c1,6,24,85*,0,18,-18,74*,-18,-10,/,/,
